Laboratory results taken from the M2OR odorant receptor database.

System: T1, OR2W1
T1 sequence (whole entry): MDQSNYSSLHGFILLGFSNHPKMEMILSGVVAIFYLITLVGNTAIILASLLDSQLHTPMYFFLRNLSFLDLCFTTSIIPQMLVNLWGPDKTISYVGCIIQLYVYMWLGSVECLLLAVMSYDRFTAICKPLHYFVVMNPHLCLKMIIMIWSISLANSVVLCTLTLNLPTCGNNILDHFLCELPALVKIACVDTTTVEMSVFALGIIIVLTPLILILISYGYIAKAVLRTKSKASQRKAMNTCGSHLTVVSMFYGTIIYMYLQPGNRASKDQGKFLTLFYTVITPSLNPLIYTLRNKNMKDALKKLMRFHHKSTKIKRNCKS
Conditions: stereoisomer not certain
Procedure, shortened: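 Each entry records the cell line, G-protein, co-transfected protein and tags used. Methods varied with the source, often transient luciferase assays in mammalian cell lines. A receptor–molecule pair is called responsive (active) if the original authors judged its signal statistically different from baseline and non-responsive (inactive) otherwise.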

Odorant receptor agonist call, active:
C=CC(=O)CCCCC
CC1=CCC(C(C)(C)S)CC1 (stereo not drawn)
CC(=O)OCCC(C)C
CCCSSCCC
CC(C)(S)CCOC=O
C=CC(=C)CCC=C(C)C
CSCc1ccco1
COc1ccc(C)cc1O
CCCCCC=CC=O
CCCC(S)CCO (stereo not drawn)
OCCCc1ccccc1
CCc1ccc(O)cc1
CCCCCc1ccccn1
CCOC(=O)CCSC
c1coc(CSSCc2ccco2)c1
CC(=O)OCCc1ccccc1
CC(S)c1ccccc1 (stereo not drawn)
CCCCCC(C)O (stereo not drawn)
SCCc1ccccc1
CCc1cccc(O)c1
CCOC(=O)C(C)C
CCOC(=O)C(C)CC (stereo not drawn)
CSSCc1ccco1
CC(=O)c1cnccn1
CC(=O)c1ccc(C)cc1
OCCc1ccccc1
CC(=O)OCC=Cc1ccccc1
CCCCCCOC(C)=O
CCCCC1OC(=O)CC1C (stereo not drawn)
CCCCCCCC(C)=O
CCOC(=O)c1ccccc1
CCCC(=O)OCC
CCCCCCC1CCC(=O)O1 (stereo not drawn)
